This is a sample that favours compounds with a hit; in the whole collection about 4.1% have one here.
ATG4B inhibitor = ATG4B protease inhibitors, primary screen, biochemical, fluorescence, uHTS; ATG4B cleavage of LC3-PLA2, NBD-HPC fluorescence, 1 h; inhibition, % at 8.33 µM; actives 0.51% (n = 340,000); AID 504462, 2011; in the data active means inhibition above about 40%
Target sequence (Q9Y4P1 whole entry, looked up): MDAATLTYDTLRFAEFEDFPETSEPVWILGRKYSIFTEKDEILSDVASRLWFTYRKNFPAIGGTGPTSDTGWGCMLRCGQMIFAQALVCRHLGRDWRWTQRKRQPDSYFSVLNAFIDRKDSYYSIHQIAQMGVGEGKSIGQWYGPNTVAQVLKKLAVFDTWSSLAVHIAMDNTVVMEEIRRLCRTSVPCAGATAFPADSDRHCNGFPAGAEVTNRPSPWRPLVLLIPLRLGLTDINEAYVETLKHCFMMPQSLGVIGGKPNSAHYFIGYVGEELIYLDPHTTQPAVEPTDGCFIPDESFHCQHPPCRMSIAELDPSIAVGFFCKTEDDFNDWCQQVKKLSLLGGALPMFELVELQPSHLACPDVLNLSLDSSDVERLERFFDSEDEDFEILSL
SMARCA2 activ = SMARCA2 (BRM) function activators, primary screen, cell-based, luminescence, high throughput; actives 1% (n = 370,000); AID 652017, 2013; activation, % at 9.1 µM; MG213 cells, MMTV-luciferase reporter, dexamethasone, overnight; in the data active means activation above about 7.8%;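 further: 0% = vehicle wells and 100% = reference activator wells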
MC4R antag cAMP = MC4R antagonists of cAMP signaling, primary screen, cell-based, TR-FRET, antagonist arm of biased-ligand search; Melanocortin receptor 4 (Homo sapiens), P32245; MC4R-expressing cells, MTII-stimulated cAMP, LANCE TR-FRET; inhibition, % at 6.5 µM; actives 0.48% (n = 360,000); AID 540295, 2011;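 active means inhibition above its plate's cutoff, the mean of tested wells on that plate plus 3 SD, cut at about 29% in these data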;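 further: 0% = Melanotan II alone and 100% = Melanotan II plus saturating MCL0020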
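Test system: U2OS cells stably expressing human melanocortin 4 receptor (MC4R); also added: Melanotan II challenge; compound: 6.5 µM single dose; timing: 30-min compound preincubation, 1-h Melanotan II challenge, 1-h detection, room temperature; signal: Eu-cAMP/anti-cAMP TR-FRET, emission 671 nm; repeats: one well per compound, no replicates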
MC4R ag barr = MC4R agonists recruiting beta-arrestin, primary screen, cell-based, luminescence, agonist arm of biased-ligand search; Melanocortin receptor 4 (Homo sapiens), P32245; U2OS MC4R beta-arrestin complementation; percent of melanotan II response, DMSO zero; activation, % at 8.9 µM; actives 0.98% (n = 360,000); AID 540308, 2011;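 active means activation above a per-plate cutoff, the mean activation of sample wells on that plate plus 3 SD, cut at about 8% in these data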
MPTP inh = mitochondrial permeability transition pore inhibitors, primary screen, biochemical, isolated mouse mitochondria, absorbance; Ca2+ swelling absorbance, 30 min; inhibition, % at 10 µM; actives 1.4% (n = 360,000);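 active means inhibition of 50% or more, scaled per plate between neutral and stimulator controls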;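 further: 0% = DMSO wells given calcium and 100% = 1 mM EGTA wells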
MC4R barr ag = MC4R beta-arrestin agonists, retest, confirmation, cell-based, luminescence, U2OS | AID 602192, 2012 | U2OS MC4R beta-arrestin recruitment; scaled DMSO 0%, Melanotan II 100% | shares compounds with MC4R ag barr | activation, % at 8.9 µM | actives 31% (n = 2,400);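 active means mean activation across replicates above the hit cutoff set in the earlier primary screen, cut at about 8% in these data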
MOR DOR agonist = agonists of MOR-DOR heterodimerization, counter-screen for MC4R biased agonist project, cell-based, luminescence; U2OS PathHunter beta-arrestin, beta-gal luminescence; percent of deltorphin B response, DMSO zero; activation, % at 9.2 µM; actives 5.8% (n = 2,400); shares compounds with MC4R ag barr; AID 602194, 2012;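 active means mean activation across replicates exceeds the hit threshold derived in the earlier primary screen, cut at about 18% in these data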;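 further: 100% = deltorphin B at 0.9 µM final and 0% = DMSO alone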
Numbers without * were called inactive; · = no result shown.

SMILES	ATG4B inhibitor	SMARCA2 activ	MC4R antag cAMP	MC4R ag barr	MPTP inh	MC4R barr ag	MOR DOR agonist
Cc1nc(-c2ccccc2)sc1C(=O)O	-10.0	2.5	10.5	0.9	-0.6	·	·
COc1cc(NC(=O)c2cccc(F)c2)ccc1NC(=O)c1cc2ccccc2o1	5.7	-2.2	-5.1	11.7*	0.9	5.4	8.6
C=CCCC(=O)N1C[C@H]2CCN(C)[C@H]2C[C@H]1c1ccccc1Br	·	0.9	·	·	·	·	·
c1ccc(-c2onc(-c3ccco3)c2-c2ccc3c(c2)OCO3)cc1	4.2	0.6	11.8	10.0*	5.7	5.0	5.9
Cc1[nH]c2ccccc2c1C(=O)CSc1ccc(Cl)cc1	-6.1	0.8	-11.3	11.7*	1.3	2.9	5.9
Cc1cccc(OCC(=O)NNC(=O)Nc2cccc(Cl)c2)c1C	-0.3	-0.6	-1.4	10.3*	0.6	3.8	4.8
CS(=O)(=O)N(Cc1ccc(Cl)cc1)c1ccc(C(=O)NCCC2=CCCCC2)cc1	19.2	-0.4	6.5	12.8*	-1.8	0.5	8.8
O=[N+]([O-])c1cncc2[nH]cnc12	·	1.4	·	·	·	·	·
CCCc1ccc(Oc2coc3cc(OCC(=O)Nc4ccccc4C)ccc3c2=O)cc1	-7.4	-0.4	7.0	22.2*	3.3	14.7*	6.8
COCCn1c(SCC(=O)Nc2ccc(NC(=O)c3ccco3)c(OC)c2)nc2ccccc2c1=O	-19.6	-3.9	-4.4	26.6*	0.8	7.5	15.8
c1ccc(-c2nc(NCc3cccnc3)c3ccccc3n2)cc1	14.3	·	1.5	0.7	-0.3	·	·
CC1CCN(CCCNS(=O)(=O)c2cc3c(cc2Br)CCN3C(=O)C2CC2)CC1	·	-0.5	·	·	·	·	·
Cc1ccccc1N=Nc1c(N)[nH]n(-c2ccccc2)c1=O	·	-1.0	·	·	·	·	·
CN1CCN(CCCN2c3ccccc3Sc3ccc(S(=O)(=O)N(C)C)cc32)CC1	-4.7	3.4	4.2	0.7	1.1	·	·
O=C(Cn1cnc2c(NCc3ccccc3)ncnc21)NCc1ccc2c(c1)OCO2	0.6	-5.1	-2.1	-1.2	-0.1	·	·
COc1cc(/C=C2\C(=N)N3N=C(S(C)(=O)=O)SC3=NC2=O)ccc1OCCOc1ccccc1C	37.8	0.7	10.4	0.9	1.8	·	·
Cc1ccccc1S(=O)(=O)N1CCCc2nc(-c3ccccc3)ccc21	·	-5.8	·	·	·	·	·
Cc1ccc(CNC(=O)c2ccc3c(=O)c(O)c(-c4ccc(C)cc4)[nH]c3c2)cc1	-8.2	-0.1	5.1	13.0*	8.7	1.2	8.8
COc1cccc(-c2cnc3c(NC=O)cc(-c4ccc(OC)cc4OC)cn23)c1	·	2.8	-38.2	14.4*	0.7	11.9*	2.5
COc1ccccc1NC(=S)NC(=O)c1ccc(Cn2cc(Br)cn2)cc1	1.3	-3.7	-24.1	23.7*	7.8	12.1*	11.7
NNc1ccc(S(=O)(=O)N2CCCCC2)cn1	-7.7	-1.8	1.7	11.7*	0.5	-3.4	0.6
COc1ccc(-c2csc(NC(=O)c3nc(-c4ccccc4)oc3C)n2)cc1	7.2	0.6	-3.0	11.8*	4.3	2.4	3.6
CCCCCCCNC(=O)CN1C(=O)CSc2ccc(S(=O)(=O)N3CCOCC3)cc21	3.2	-3.0	0.1	-1.6	-1.3	·	·
O=C(NC1CCCCN(Cc2ccc(OC(F)(F)F)cc2)C1=O)c1ccc(F)c(F)c1 (centres undefined)	·	-2.4	·	·	·	·	·
N#Cc1ccc(-c2cccnc2)nc1SCC(=O)c1ccccc1	-6.7	3.0	7.7	11.2*	0.3	7.0	2.5
SMILES	ATG4B inhibitor	SMARCA2 activ	MC4R antag cAMP	MC4R ag barr	MPTP inh	MC4R barr ag	MOR DOR agonist
Cc1cccc(Nc2ncnc3onc(-c4cccc(Cl)c4)c23)c1	-6.9	-0.6	6.0	11.2*	1.4	-0.3	5.6
N#CC1=C(S)N(c2ccccc2)C(c2cccs2)NC1=O (centres undefined)	0.3	1.4	22.7	-0.1	-1.3	·	·
O=C(COc1ccc(C(=S)N2CCOCC2)cc1Cl)Nc1ccccc1Cl	-0.6	3.7	11.7	21.5*	-2.9	-1.3	4.5
Cc1ccccc1CNc1ccc(C(CC(N)=O)NC(=O)c2ccc(Br)cc2)cc1[N+](=O)[O-] (centres undefined)	1.5	-1.0	0.8	15.7*	1.2	0.8	2.4
COc1ccccc1C(=O)Nc1ccc2oc(-c3ccc(F)cc3)nc2c1	3.4	0.6	4.4	17.5*	3.9	5.8	2.5
CCc1ccc2c(c1)cc(CN(C(=S)Nc1ccccc1C)C1CC1)c1nnnn12	-13.8	-0.2	7.5	12.5*	2.8	3.9	1.5
C[C@H](CCC(=O)N(c1ccccc1)c1ccccc1)CC1CCCCC1	·	-7.2	·	·	·	·	·
COc1ccc(C(=O)OCCN(C)C2CN(Cc3cn(Cc4cccc(F)c4)nn3)S(=O)(=O)C2)cc1OC (centres undefined)	·	-1.2	·	·	·	·	·
O=C(Cc1c(O)c2ccccc2oc1=O)c1ccc(F)cc1	-1.3	5.5	6.5	10.9*	-0.2	1.1	3.1
CCN(Cc1ccccc1)S(=O)(=O)c1ccc(C(=O)N(CCCN(C)C)c2nc3cc4c(cc3s2)OCO4)cc1	7.7	3.0	4.2	3.5	1.4	·	·
COC(=O)c1cc(-c2cccc3c2sc2ccccc23)c(=O)n2c1CCC2	·	-3.1	·	·	·	·	·
NC(c1csc(Nc2ccc(C(=O)c3ccccc3)cc2)n1)C1CCCCC1 (centres undefined)	·	-3.8	4.0	11.4*	2.7	23.4*	25.2*
O=C(/C=C/c1ccc(OC(F)F)cc1)OCC(=O)N1CCc2ccccc21	1.9	-2.0	2.9	13.2*	-1.2	2.0	6.3
Cc1ccccc1OCc1nc2ccccc2c(=O)n1/N=C/c1c[nH]c2ccccc12	4.8	0.4	-2.6	28.5*	1.6	8.2	6.0
C[C@@H]1CN([C@@H](C)CO)C(=O)CCCn2cc(nn2)CO[C@H]1CN(C)C(=O)Cc1ccccc1	·	-5.1	·	·	·	·	·
Clc1ccc(OCc2nn3c(-c4ccco4)nnc3s2)c(Cl)c1	-1.9	-1.9	0.4	20.9*	18.6	1.5	6.8
Cc1cc(C)cc(N(CC(=O)NC2CCC(C)CC2)S(=O)(=O)c2cccs2)c1 (centres undefined)	·	-2.6	·	·	·	·	·
CCn1c(=O)n(CC(=O)N2CCC(C)CC2)c(=O)c2ccccc21	·	-2.9	·	·	·	·	·

Screening data (PubChem)
